Assay results pooled from the literature.
Compare with care: the assays were run in different laboratories.
Target: Angiopoietin-1 receptor (TEK, Homo sapiens, UniProt Q02763)

Structure (SMILES)	effect on	mode	method	tested at	quantity	value
Cn1cc(-c2cc(F)cc(N3CCn4c(cc5c4CCCC5)C3=O)c2CO)cc(Nc2ccc(N3CCN(C4COC4)CC3)cn2)c1=O	enzyme activity	inhibitor		0.1 µM	inhibition	7%
O=c1[nH]c2ccccc2n1C1CCN(Cc2ccc(-c3[nH]c4cc5ncnc5cc4nc3-c3ccccc3)cc2)CC1	cell-free assay			0.5 µM	remaining signal	102%
O=C(NCc1ncc(C(F)(F)F)cc1Cl)c1ccc2c(c1)C1(CCS(=O)(=O)CC1)[C@@H](C1CC1)N2S(=O)(=O)c1ccc(F)cc1	cell-free assay		competition with immobilised ligand	1 µM	remaining binding	96%
Nc1ncc(-c2nc(N3CCOCC3)nc(N3CCOCC3)n2)c(C(F)F)n1	cell-free assay		competition with immobilised ligand	10 µM	remaining binding	99%
Cn1cncc1[C@@](O)(COc1ccc(C#N)cc1-c1ccc(OC(F)(F)F)cc1)c1ccc(C#N)cc1	cell-free assay		competition with immobilised ligand	1 µM	remaining binding	92%
CC(C)(C)c1cc(C=C(C#N)C#N)cc(Br)c1O	enzyme activity	inhibitor		0.5 µM	remaining activity	97.9%
Cc1nn(C)cc1-c1nc2c(N3CCN(Cc4ccc(Cl)cc4)CC3)c(Cl)cnc2[nH]1	binding		competition with immobilised ligand	1 µM	remaining binding	56%
COCc1c(-c2cc3cc(C)cc(OC)c3s2)c2c(N)ncnn2c1CN1CCNC(=O)C1	cell-free assay		competition with immobilised ligand	1 µM	inhibition	89%
COc1cc(Nc2ncc(F)c(Nc3ccc4c(n3)NC(=O)C(C)(C)O4)n2)cc(OC)c1OC	binding			10 µM	inhibition	94%
COc1ncccc1-c1cnn2ccc(N3CCN(C(=O)OC(C)C)CC3)nc12	binding		competition with immobilised ligand	1 µM	remaining binding	98%
